Measured values taken from ChEMBL document CHEMBL1145427, “Quick assembly of 1,4-diphenyltriazoles as probes targeting beta-amyloid aggregates in Alzheimer's disease” (J Med Chem, 2007).

What was measured:
[1] = Displacement of [125I]IMPY from beta amyloid protein plaques in Alzheimer's disease patient brain; parameters: species or system Homo sapiens
In short: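 Competition binding to pooled gray-matter homogenates from four AD brains (approximately 100 mg wet tissue/mL in PBS pH 7.4; 20–50 μg per tube). [125I]2 at 0.04–0.06 nM; inhibitors 10^-5–10^-10 M in PBS with 0.1% BSA; final volume 1 mL. Nonspecific binding with 600 nM 2. Incubated 37 °C, 2 h; GF/B filtration, gamma counting. Ki from nonlinear regression.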

Zone of skin [2] = assay: Biodistribution in ICR mouse skin at 5 to 10 uCi, iv after 2 hrs; assay type: ADME, organism-based; settings: in vivo
In short: (§1)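 Male ICR mice (22–25 g) under isoflurane anesthesia; [125I] or [18F] tracer (5–10 μCi) in 0.15 mL of 0.1% bovine serum albumin solution injected into the tail vein. Groups of n = 3 per time point, killed by cervical dislocation. Organs removed, weighed and gamma-counted against diluted aliquots of injected dose, giving % dose/organ and % ID/g. Total blood activity assumed as 7% of body weight.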

Thyroid gland [3] = assay: Biodistribution in ICR mouse thyroid at 5 to 10 uCi, iv after 30 mins; assay type: ADME, organism-based; settings: in vivo, 0.5 h; in short: as §1
Kidney [4] = assay: Biodistribution in ICR mouse kidney at 5 to 10 uCi, iv after 2 hrs; assay type: ADME, organism-based; settings: in vivo; in short: as §1
Blood [5] = assay: Biodistribution in ICR mouse blood at 5 to 10 uCi, iv after 30 mins; assay type: ADME, organism-based; settings: in vivo, 0.5 h; in short: as §1
Kidney [6] = assay: Biodistribution in ICR mouse kidney at 5 to 10 uCi, iv after 1 hr; assay type: ADME, organism-based; settings: in vivo; in short: as §1
Muscle tissue [7] = assay: Biodistribution in ICR mouse muscle at 5 to 10 uCi, iv after 2 hrs; assay type: ADME, organism-based; settings: in vivo; in short: as §1
Zone of skin [8] = assay: Biodistribution in ICR mouse skin at 5 to 10 uCi, iv after 30 mins; assay type: ADME, organism-based; settings: in vivo, 0.5 h; in short: as §1
Blood [9] = assay: Biodistribution in ICR mouse blood at 5 to 10 uCi, iv after 1 hr; assay type: ADME, organism-based; settings: in vivo; in short: as §1
Lung [10] = assay: Biodistribution in ICR mouse lung at 5 to 10 uCi, iv after 2 mins; assay type: ADME, organism-based; settings: in vivo; in short: as §1
Spleen [11] = assay: Biodistribution in ICR mouse spleen at 5 to 10 uCi, iv after 2 mins; assay type: ADME, organism-based; settings: in vivo; in short: as §1
Zone of skin [12] = assay: Biodistribution in ICR mouse skin at 5 to 10 uCi, iv after 1 hr; assay type: ADME, organism-based; settings: in vivo; in short: as §1
Thyroid gland [13] = assay: Biodistribution in ICR mouse thyroid at 5 to 10 uCi, iv after 2 hrs; assay type: ADME, organism-based; settings: in vivo; in short: as §1
Zone of skin [14] = assay: Biodistribution in ICR mouse skin at 5 to 10 uCi, iv after 2 mins; assay type: ADME, organism-based; settings: in vivo; in short: as §1
Liver [15] = assay: Biodistribution in ICR mouse liver at 5 to 10 uCi, iv after 2 mins; assay type: ADME, organism-based; settings: in vivo; in short: as §1
Blood [16] = assay: Biodistribution in ICR mouse blood at 5 to 10 uCi, iv after 2 hrs; assay type: ADME, organism-based; settings: in vivo; in short: as §1
Brain [17] = assay: Biodistribution in ICR mouse brain at 5 to 10 uCi, iv after 2 hrs; assay type: ADME, organism-based; settings: in vivo; in short: as §1
Thyroid gland [18] = assay: Biodistribution in ICR mouse thyroid at 5 to 10 uCi, iv after 1 hr; assay type: ADME, organism-based; settings: in vivo; in short: as §1
Muscle tissue [19] = assay: Biodistribution in ICR mouse muscle at 5 to 10 uCi, iv after 1 hr; assay type: ADME, organism-based; settings: in vivo; in short: as §1
Thyroid gland [20] = assay: Biodistribution in ICR mouse thyroid at 5 to 10 uCi, iv after 2 mins; assay type: ADME, organism-based; settings: in vivo; in short: as §1
Muscle tissue [21] = assay: Biodistribution in ICR mouse muscle at 5 to 10 uCi, iv after 30 mins; assay type: ADME, organism-based; settings: in vivo, 0.5 h; in short: as §1
Heart [22] = assay: Biodistribution in ICR mouse heart at 5 to 10 uCi, iv after 1 hr; assay type: ADME, organism-based; settings: in vivo; in short: as §1
Blood [23] = assay: Biodistribution in ICR mouse blood at 5 to 10 uCi, iv after 2 mins; assay type: ADME, organism-based; settings: in vivo; in short: as §1
Brain [24] = assay: Biodistribution in ICR mouse brain at 5 to 10 uCi, iv after 2 mins; assay type: ADME, organism-based; settings: in vivo; in short: as §1
Lung [25] = assay: Biodistribution in ICR mouse lung at 5 to 10 uCi, iv after 2 hrs; assay type: ADME, organism-based; settings: in vivo; in short: as §1
Brain [26] = assay: Biodistribution in ICR mouse brain at 5 to 10 uCi, iv after 30 mins; assay type: ADME, organism-based; settings: in vivo, 0.5 h; in short: as §1
Kidney [27] = assay: Biodistribution in ICR mouse kidney at 5 to 10 uCi, iv after 30 mins; assay type: ADME, organism-based; settings: in vivo, 0.5 h; in short: as §1
Muscle tissue [28] = assay: Biodistribution in ICR mouse muscle at 5 to 10 uCi, iv after 2 mins; assay type: ADME, organism-based; settings: in vivo; in short: as §1
Kidney [29] = assay: Biodistribution in ICR mouse kidney at 5 to 10 uCi, iv after 2 mins; assay type: ADME, organism-based; settings: in vivo; in short: as §1
Lung [30] = assay: Biodistribution in ICR mouse lung at 5 to 10 uCi, iv after 1 hr; assay type: ADME, organism-based; settings: in vivo; in short: as §1
Brain [31] = assay: Biodistribution in ICR mouse brain at 5 to 10 uCi, iv after 1 hr; assay type: ADME, organism-based; settings: in vivo; in short: as §1
Lung [32] = assay: Biodistribution in ICR mouse lung at 5 to 10 uCi, iv after 30 mins; assay type: ADME, organism-based; settings: in vivo, 0.5 h; in short: as §1
Heart [33] = assay: Biodistribution in ICR mouse heart at 5 to 10 uCi, iv after 2 hrs; assay type: ADME, organism-based; settings: in vivo; in short: as §1
Spleen [34] = assay: Biodistribution in ICR mouse spleen at 5 to 10 uCi, iv after 1 hr; assay type: ADME, organism-based; settings: in vivo; in short: as §1
Liver [35] = assay: Biodistribution in ICR mouse liver at 5 to 10 uCi, iv after 1 hr; assay type: ADME, organism-based; settings: in vivo; in short: as §1
[36] = Partition coefficient, log P of the compound; assay type: physicochemical; settings: octanol/water
In short: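 [125I] or [18F] tracer mixed with 3 g each of 1-octanol and 0.1 M phosphate buffer pH 7.4. Vortexed 3 min at room temperature, then centrifuged 5 min. Two 0.5 g samples from each layer counted; PC is the ratio of cpm/g in octanol to cpm/g in buffer. The octanol layer was repartitioned until values were consistent.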

Heart [37] = assay: Biodistribution in ICR mouse heart at 5 to 10 uCi, iv after 2 mins; assay type: ADME, organism-based; settings: in vivo; in short: as §1
Heart [38] = assay: Biodistribution in ICR mouse heart at 5 to 10 uCi, iv after 30 mins; assay type: ADME, organism-based; settings: in vivo, 0.5 h; in short: as §1
Liver [39] = assay: Biodistribution in ICR mouse liver at 5 to 10 uCi, iv after 2 hrs; assay type: ADME, organism-based; settings: in vivo; in short: as §1
Spleen [40] = assay: Biodistribution in ICR mouse spleen at 5 to 10 uCi, iv after 30 mins; assay type: ADME, organism-based; settings: in vivo, 0.5 h; in short: as §1
Liver [41] = assay: Biodistribution in ICR mouse liver at 5 to 10 uCi, iv after 30 mins; assay type: ADME, organism-based; settings: in vivo, 0.5 h; in short: as §1
Spleen [42] = assay: Biodistribution in ICR mouse spleen at 5 to 10 uCi, iv after 2 hrs; assay type: ADME, organism-based; settings: in vivo; in short: as §1

CN(C)c1ccc(-c2cn(-c3ccc(OCCF)cc3)nn2)cc1
Ki [1]: 5 nM

CNc1ccc(-c2cn(-c3ccc(I)cc3)nn2)cc1
Ki [1]: 4 nM

CNc1ccc(-c2cn(-c3ccc([125I])cc3)nn2)cc1
Drug uptake (Zone of skin [2]): 1.6 % ID/g
Drug uptake (Thyroid gland [3]): 11.5 % ID/g
Drug uptake (Kidney [4]): 2.91 % ID/g
Drug uptake (Blood [5]): 3.04 % ID/g
Drug uptake (Kidney [6]): 3.71 % ID/g
Drug uptake (Muscle tissue [7]): 0.47 % ID/g
Drug uptake (Zone of skin [8]): 2.34 % ID/g
Drug uptake (Blood [9]): 2.04 % ID/g
Drug uptake (Lung [10]): 16 % ID/g
Drug uptake (Spleen [11]): 4.9 % ID/g
Drug uptake (Zone of skin [12]): 1.81 % ID/g
Drug uptake (Thyroid gland [13]): 62.1 % ID/g
Drug uptake (Zone of skin [14]): 1.05 % ID/g
Drug uptake (Liver [15]): 20.7 % ID/g
Drug uptake (Blood [16]): 2.06 % ID/g
Drug uptake (Brain [17]): 0.43 % ID/g
Drug uptake (Thyroid gland [18]): 54.2 % ID/g
Drug uptake (Muscle tissue [19]): 0.56 % ID/g
Drug uptake (Thyroid gland [20]): 4.38 % ID/g
Drug uptake (Muscle tissue [21]): 1.07 % ID/g
Drug uptake (Heart [22]): 1.1 % ID/g
Drug uptake (Blood [23]): 4.45 % ID/g
Drug uptake (Brain [24]): 9.4 % ID/g
Drug uptake (Lung [25]): 2.83 % ID/g
Drug uptake (Brain [26]): 1.66 % ID/g
Drug uptake (Kidney [27]): 6.43 % ID/g
Drug uptake (Muscle tissue [28]): 0.83 % ID/g
Drug uptake (Kidney [29]): 13.4 % ID/g
Drug uptake (Lung [30]): 2.82 % ID/g
Drug uptake (Brain [31]): 0.7 % ID/g
Drug uptake (Lung [32]): 4.86 % ID/g
Drug uptake (Heart [33]): 0.89 % ID/g
Drug uptake (Spleen [34]): 1.24 % ID/g
Drug uptake (Liver [35]): 6.46 % ID/g
logP [36]: 3
Drug uptake (Heart [37]): 7.45 % ID/g
Drug uptake (Heart [38]): 1.79 % ID/g
Drug uptake (Liver [39]): 6 % ID/g
Drug uptake (Spleen [40]): 1.8 % ID/g
Drug uptake (Liver [41]): 11.1 % ID/g
Drug uptake (Spleen [42]): 1.16 % ID/g
